From ChEMBL document CHEMBL1275559, “Complex ciprofloxacin resistome revealed by screening a Pseudomonas aeruginosa mutant library for altered susceptibility” (2008)
Calls of active or inactive are those of the source.

Experiments:
Pseudomonas aeruginosa [1] = assay: Upregulation of putative phage tail protein in Pseudomonas aeruginosa PA0619 at MIC; format: functional, organism-based
Pseudomonas aeruginosa [2] = assay: Upregulation of putative tail fiber protein in Pseudomonas aeruginosa PA0620 at 0.3 times MIC; format: functional, organism-based
Pseudomonas aeruginosa [3] = assay: Upregulation of putative tail fiber protein in Pseudomonas aeruginosa PA0620 at MIC; format: functional, organism-based
Pseudomonas aeruginosa [4] = assay: Upregulation of putative phage tail tube protein in Pseudomonas aeruginosa PA0623 at 0.3 times MIC; format: functional, organism-based
Pseudomonas aeruginosa [5] = assay: Upregulation of putative tail fiber assembly protein in Pseudomonas aeruginosa PA0621 at 0.3 times MIC; format: functional, organism-based
Pseudomonas aeruginosa [6] = assay: Upregulation of putative tail fiber assembly protein in Pseudomonas aeruginosa PA0621 at MIC; format: functional, organism-based
Pseudomonas aeruginosa [7] = assay: Upregulation of putative phage tail sheath protein in Pseudomonas aeruginosa PA0622 at 0.3 times MIC after 48 hrs; format: functional, organism-based
Pseudomonas aeruginosa [8] = assay: Upregulation of putative phage tail sheath protein in Pseudomonas aeruginosa PA0622 at MIC after 48 hrs; format: functional, organism-based
Pseudomonas aeruginosa [9] = assay: Upregulation of putative phage tail tube protein in Pseudomonas aeruginosa PA0623 at MIC; format: functional, organism-based
Pseudomonas aeruginosa [10] = assay: Upregulation of conserved hypothetical protein in Pseudomonas aeruginosa PA0624 at 0.3 times MIC; format: functional, organism-based
Procedure, shortened: (§1)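 P. aeruginosa cells were treated with ciprofloxacin at 0.3× MIC or 1× MIC. Gene expression trend was scored relative to untreated cells.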

Pseudomonas aeruginosa [11] = assay: Upregulation of putative tail formation protein in Pseudomonas aeruginosa PA0626 at 0.3 times MIC; format: functional, organism-based
Pseudomonas aeruginosa [12] = assay: Upregulation of hypothetical protein in Pseudomonas aeruginosa PA0630 at 0.3 times MIC; format: functional, organism-based; procedure, shortened: as §1
Pseudomonas aeruginosa [13] = assay: Upregulation of hypothetical protein in Pseudomonas aeruginosa PA0630 at MIC; format: functional, organism-based; procedure, shortened: as §1
Pseudomonas aeruginosa [14] = assay: Upregulation of putative major tail protein V in Pseudomonas aeruginosa PA0633 at MIC; format: functional, organism-based; procedure, shortened: as §1
Pseudomonas aeruginosa [15] = assay: Upregulation of hypothetical protein in Pseudomonas aeruginosa PA0634 at 0.3 times MIC; format: functional, organism-based; procedure, shortened: as §1
Pseudomonas aeruginosa [16] = assay: Upregulation of hypothetical protein in Pseudomonas aeruginosa PA0634 at MIC; format: functional, organism-based; procedure, shortened: as §1
Pseudomonas aeruginosa [17] = assay: Upregulation of putative phage tail assembly protein in Pseudomonas aeruginosa PA0640 at 0.3 times MIC; format: functional, organism-based; procedure, shortened: as §1
Pseudomonas aeruginosa [18] = assay: Upregulation of putative phage tail assembly protein in Pseudomonas aeruginosa PA0640 at MIC; format: functional, organism-based; procedure, shortened: as §1
Pseudomonas aeruginosa [19] = assay: Upregulation of putative phage-related protein, tail component in Pseudomonas aeruginosa PA0641 at 0.3 times MIC; format: functional, organism-based
Pseudomonas aeruginosa [20] = assay: Upregulation of putative phage-related protein, tail component in Pseudomonas aeruginosa PA0641 at MIC; format: functional, organism-based
Pseudomonas aeruginosa [21] = assay: Upregulation of conserved hypothetical protein in Pseudomonas aeruginosa PA0647 at 0.3 times MIC; format: functional, organism-based; procedure, shortened: as §1
Pseudomonas aeruginosa [22] = assay: Upregulation of conserved hypothetical protein in Pseudomonas aeruginosa PA0647 at MIC; format: functional, organism-based; procedure, shortened: as §1
Pseudomonas aeruginosa [23] = assay: Upregulation of hypothetical protein in Pseudomonas aeruginosa PA0736-PA0737 at 0.3 times MIC; format: functional, organism-based; procedure, shortened: as §1
Pseudomonas aeruginosa [24] = assay: Upregulation of hypothetical protein in Pseudomonas aeruginosa PA0736-PA0737 at MIC; format: functional, organism-based; procedure, shortened: as §1
Pseudomonas aeruginosa [25] = assay: Upregulation of conserved hypothetical protein in Pseudomonas aeruginosa PA1433 at MIC after 48 hrs; format: functional, organism-based
Pseudomonas aeruginosa [26] = assay: Upregulation of putative permease of ABC transporter in Pseudomonas aeruginosa PA2060 at 0.3 times MIC after 48 hrs; format: functional, organism-based
Pseudomonas aeruginosa [27] = assay: Downregulation of hypothetical protein in Pseudomonas aeruginosa PA3276 at 0.3 times MIC after 48 hrs; format: functional, organism-based
Pseudomonas aeruginosa [28] = assay: Upregulation of conserved hypothetical protein in Pseudomonas aeruginosa PA3784 at MIC after 48 hrs; format: functional, organism-based
Pseudomonas aeruginosa [29] = assay: Upregulation of possible nuclease or phosphatase in Pseudomonas aeruginosa PA3958 at 0.3 times MIC after 48 hrs; format: functional, organism-based
Pseudomonas aeruginosa [30] = assay: Upregulation of possible nuclease or phosphatase in Pseudomonas aeruginosa PA3958 at MIC after 48 hrs; format: functional, organism-based
Pseudomonas aeruginosa [31] = assay: Upregulation of hypothetical protein in Pseudomonas aeruginosa PA0338 at MIC; format: functional, organism-based; procedure, shortened: as §1
Pseudomonas aeruginosa [32] = assay: Upregulation of putative tail length determination protein in Pseudomonas aeruginosa PA0636 at 0.3 times MIC; format: functional, organism-based
Pseudomonas aeruginosa [33] = assay: Upregulation of putative tail length determination protein in Pseudomonas aeruginosa PA0636 at MIC; format: functional, organism-based
Pseudomonas aeruginosa [34] = assay: Upregulation of putative minor tail protein L in Pseudomonas aeruginosa PA0638 at MIC; format: functional, organism-based; procedure, shortened: as §1
Pseudomonas aeruginosa [35] = assay: Upregulation of putative major tail protein V in Pseudomonas aeruginosa PA0633 at 0.3 times MIC; format: functional, organism-based; procedure, shortened: as §1
Pseudomonas aeruginosa [36] = assay: Upregulation of putative tail formation protein in Pseudomonas aeruginosa PA0626 at MIC; format: functional, organism-based
Pseudomonas aeruginosa [37] = assay: Upregulation of conserved hypothetical protein in Pseudomonas aeruginosa PA0624 at MIC; format: functional, organism-based; procedure, shortened: as §1
Pseudomonas aeruginosa [38] = assay: Upregulation of conserved hypothetical protein in Pseudomonas aeruginosa PA0613 at MIC after 48 hrs; format: functional, organism-based
Pseudomonas aeruginosa [39] = assay: Upregulation of ygdP gene in Pseudomonas aeruginosa PA0336 at 0.3 times MIC relative to untreated control; format: functional, organism-based
Pseudomonas aeruginosa [40] = assay: Upregulation of ygdP gene in Pseudomonas aeruginosa PA0336 at 1 times MIC relative to untreated control; format: functional, organism-based
Pseudomonas aeruginosa [41] = assay: Upregulation of mexB gene in Pseudomonas aeruginosa PA0426 at 0.3 times MIC relative to untreated control; format: functional, organism-based; procedure, shortened: as §1
Pseudomonas aeruginosa [42] = assay: Upregulation of oprM gene in Pseudomonas aeruginosa PA0427 at 1 times MIC relative to untreated control; format: functional, organism-based; procedure, shortened: as §1
Pseudomonas aeruginosa [43] = assay: Downregulation of oprF gene in Pseudomonas aeruginosa PA1777 at 1 times MIC relative to untreated control; format: functional, organism-based; procedure, shortened: as §1
Pseudomonas aeruginosa [44] = assay: Downregulation of tig gene in Pseudomonas aeruginosa PA1800 at 1 times MIC relative to untreated control; format: functional, organism-based; procedure, shortened: as §1
Pseudomonas aeruginosa [45] = assay: Downregulation of betT1 gene in Pseudomonas aeruginosa PA5375 at 0.3 times MIC relative to untreated control; format: functional, organism-based; procedure, shortened: as §1
Pseudomonas aeruginosa [46] = assay: Upregulation of nuoN gene in Pseudomonas aeruginosa PA2649 at 0.3 times MIC; format: functional, organism-based; procedure, shortened: as §1
Pseudomonas aeruginosa [47] = assay: Upregulation of hitB gene in Pseudomonas aeruginosa PA4688 at 0.3 times MIC; format: functional, organism-based; procedure, shortened: as §1
Pseudomonas aeruginosa [48] = assay: Upregulation of hitB gene in Pseudomonas aeruginosa PA4688 at MIC; format: functional, organism-based; procedure, shortened: as §1
Pseudomonas aeruginosa [49] = assay: Upregulation of mutL gene in Pseudomonas aeruginosa PA4946 at MIC; format: functional, organism-based; procedure, shortened: as §1
Pseudomonas aeruginosa [50] = assay: Downregulation of nuoG gene in Pseudomonas aeruginosa PA2642 at MIC; format: functional, organism-based; procedure, shortened: as §1
Pseudomonas aeruginosa [51] = assay: Downregulation of adhA gene in Pseudomonas aeruginosa PA5427 at MIC; format: functional, organism-based; procedure, shortened: as §1
Pseudomonas aeruginosa [52] = assay: Upregulation of atpB gene in Pseudomonas aeruginosa PA5560 at MIC; format: functional, organism-based; procedure, shortened: as §1
Pseudomonas aeruginosa [53] = assay: Upregulation of gidA gene in Pseudomonas aeruginosa PA5565 at MIC; format: functional, organism-based; procedure, shortened: as §1
Pseudomonas aeruginosa [54] = assay: Upregulation of hypothetical protein in Pseudomonas aeruginosa PA0338 at 0.3 times MIC; format: functional, organism-based; procedure, shortened: as §1
Pseudomonas aeruginosa [55] = assay: Upregulation of putative sensor/response regulator hybrid in Pseudomonas aeruginosa PA1611 at 0.3 times MIC; format: functional, organism-based
Pseudomonas aeruginosa [56] = assay: Upregulation of hypothetical protein in Pseudomonas aeruginosa PA4459 at MIC; format: functional, organism-based; procedure, shortened: as §1
Pseudomonas aeruginosa [57] = assay: Upregulation of hypothetical protein in Pseudomonas aeruginosa PA4685 at 0.3 times MIC; format: functional, organism-based; procedure, shortened: as §1
Pseudomonas aeruginosa [58] = assay: Upregulation of conserved hypothetical protein in Pseudomonas aeruginosa PA0613 at 0.3 times MIC after 48 hrs; format: functional, organism-based
Pseudomonas aeruginosa [59] = assay: Upregulation of conserved hypothetical protein in Pseudomonas aeruginosa PA0615 at 0.3 times MIC; format: functional, organism-based; procedure, shortened: as §1
Pseudomonas aeruginosa [60] = assay: Upregulation of hypothetical protein in Pseudomonas aeruginosa PA0616 at 0.3 times MIC; format: functional, organism-based; procedure, shortened: as §1
Pseudomonas aeruginosa [61] = assay: Upregulation of conserved hypothetical protein in Pseudomonas aeruginosa PA0615 at MIC; format: functional, organism-based; procedure, shortened: as §1
Pseudomonas aeruginosa [62] = assay: Upregulation of hypothetical protein in Pseudomonas aeruginosa PA0616 at MIC; format: functional, organism-based; procedure, shortened: as §1
Pseudomonas aeruginosa [63] = assay: Upregulation of putative base plate assembly protein W in Pseudomonas aeruginosa PA0617 at 0.3 times MIC; format: functional, organism-based; procedure, shortened: as §1
Pseudomonas aeruginosa [64] = assay: Upregulation of putative base plate assembly protein W in Pseudomonas aeruginosa PA0617 at MIC; format: functional, organism-based; procedure, shortened: as §1
Pseudomonas aeruginosa [65] = assay: Upregulation of putative phage base plate assembly protein in Pseudomonas aeruginosa PA0618 at 0.3 times MIC; format: functional, organism-based; procedure, shortened: as §1
Pseudomonas aeruginosa [66] = assay: Upregulation of putative phage base plate assembly protein in Pseudomonas aeruginosa PA0618 at MIC; format: functional, organism-based; procedure, shortened: as §1
Pseudomonas aeruginosa [67] = assay: Upregulation of putative phage tail protein in Pseudomonas aeruginosa PA0619 at 0.3 times MIC; format: functional, organism-based; procedure, shortened: as §1
Pseudomonas aeruginosa [68] = assay: Downregulation of betT1 gene in Pseudomonas aeruginosa PA5375 at 0.3 times MIC relative to untreated control

Measured: Activity

O=C(O)c1cn(C2CC2)c2cc(N3CCNCC3)c(F)cc2c1=O
active: Pseudomonas aeruginosa [1] | Pseudomonas aeruginosa [2] | Pseudomonas aeruginosa [3] | Pseudomonas aeruginosa [4] | Pseudomonas aeruginosa [5] | Pseudomonas aeruginosa [6] | Pseudomonas aeruginosa [7] | Pseudomonas aeruginosa [8] | Pseudomonas aeruginosa [9] | Pseudomonas aeruginosa [10] | Pseudomonas aeruginosa [11] | Pseudomonas aeruginosa [12] | Pseudomonas aeruginosa [13] | Pseudomonas aeruginosa [14] | Pseudomonas aeruginosa [15] | Pseudomonas aeruginosa [16] | Pseudomonas aeruginosa [17] | Pseudomonas aeruginosa [18] | Pseudomonas aeruginosa [19] | Pseudomonas aeruginosa [20] | Pseudomonas aeruginosa [21] | Pseudomonas aeruginosa [22] | Pseudomonas aeruginosa [23] | Pseudomonas aeruginosa [24] | Pseudomonas aeruginosa [25] | Pseudomonas aeruginosa [26] | Pseudomonas aeruginosa [27] | Pseudomonas aeruginosa [28] | Pseudomonas aeruginosa [29] | Pseudomonas aeruginosa [30] | Pseudomonas aeruginosa [31] | Pseudomonas aeruginosa [32] | Pseudomonas aeruginosa [33] | Pseudomonas aeruginosa [34] | Pseudomonas aeruginosa [35] | Pseudomonas aeruginosa [36] | Pseudomonas aeruginosa [37] | Pseudomonas aeruginosa [38] | Pseudomonas aeruginosa [39] | Pseudomonas aeruginosa [40] | Pseudomonas aeruginosa [41] | Pseudomonas aeruginosa [42] | Pseudomonas aeruginosa [43] | Pseudomonas aeruginosa [44] | Pseudomonas aeruginosa [45] | Pseudomonas aeruginosa [46] | Pseudomonas aeruginosa [47] | Pseudomonas aeruginosa [48] | Pseudomonas aeruginosa [49] | Pseudomonas aeruginosa [50] | Pseudomonas aeruginosa [51] | Pseudomonas aeruginosa [52] | Pseudomonas aeruginosa [53] | Pseudomonas aeruginosa [54] | Pseudomonas aeruginosa [55] | Pseudomonas aeruginosa [56] | Pseudomonas aeruginosa [57] | Pseudomonas aeruginosa [58] | Pseudomonas aeruginosa [59] | Pseudomonas aeruginosa [60] | Pseudomonas aeruginosa [61] | Pseudomonas aeruginosa [62] | Pseudomonas aeruginosa [63] | Pseudomonas aeruginosa [64] | Pseudomonas aeruginosa [65] | Pseudomonas aeruginosa [66] | Pseudomonas aeruginosa [67] | Pseudomonas aeruginosa [68]
